The text below walks through data of publication PMC6263152 (Journal of medicinal chemistry, 2018).

In data set [1] the test system is PC3-PIP (PSMA+) and PC3 (PSMA−) cell containing tissue. Description: PET/CT imaging in mice bearing PC3 and PC3-PIP cells. Format: in vivo, C57BL/6 mice. In a few lines:
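Male C57BL/6 mice received s.c. 3 × 10^6 (18 mg) PC3 cells in the left flank and PC3-PIP cells in the right flank (n = 6); mice without cells served as controls (n = 5). 15 min later, [18F]-labelled test compound (80 μCi, 2.5 nmol, 100 μL) was given i.v. by tail vein. A 10 min CT then a 15 min PET scan were acquired at 2 and 6 h, shown as maximum intensity projections.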

Data set [2] has as its system PC3 (PSMA−) cells. Description: FACS flow cytometry nonspecific binding control, PC3 cells. In a few lines:
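PSMA− PC3 cells (luciferase/GFP-expressing) were incubated with 0.1–100 nM test compound for 1 h at 37 °C. Cell-bound fluorescence was read by flow cytometry in the Cy3 channel (488 nm, 22 mW excitation; 620/30 emission filter). Curves were fitted with a two-parameter exponential function. Flow experiments were run in duplicate.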

A short description of data set [3]: Defluoridation stability. It is filed as in vitro ADME.
Data set [4] deals with PC3-PIP (PSMA+) vs PC3 (PSMA−) cell containing myocutaneous tissue. Nature of the data set: Ex vivo γ-scintillated biodistribution in mice bearing PC3 and PC3-PIP cells. As to conditions: 2 h after iv injection, γ-scintillation of excised tissue. Details: species or system C57BL/6 mice. The method, boiled down: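 Male C57BL/6 mice, 5–6 weeks old, 20–25 g (n = 6), were given 3 × 10^6 (18 mg) PC3 cells s.c. in the left flank and PC3-PIP cells in the right flank. After 15 min, radiotracer (100 μL, 80 μCi, 25 μM; 2.5 nmol) went i.v. via the tail vein. Mice were killed by cervical dislocation at 2 h. Organs and flank myocutaneous tissue were weighed and γ-counted as %ID per gram, mean ± SEM.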

Data set [5] can be described thus: Optical properties in 1× PBS. It is filed as physicochemical. To be noted: pH 7.5.

On to `CC1(C)C(/C=C/C=C2\N(CCCCCC(=O)NCCCC[C@H](NC(=O)N[C@H](CCC(=O)O)C(=O)O)C(=O)O)c3ccc(S(=O)(=O)O)cc3C2(C)C)=[N+](CCCCCC(=O)NCCCCn2cc(C[N+](C)(C)C[B-](F)(F)F)nn2)c2ccc(S(=O)(=O)O)cc21` [[^19F]-4, ((((1-(4-(6-(2-((E)-3-((Z)-1-(6-(((S)-5-Carboxy-5-(3-((R)-1,3-dicarboxypropyl)ureido)pentyl)amino)-6-oxohexyl)-3,3-dimethyl-5-sulfoindolin-2-ylidene)prop-1-en-1-yl)-3,3-dimethyl-5-sulfo-3H-indol-1-ium-1-yl)hexanamido)butyl)-1H-1,2,3-triazol-4-yl)methyl)dimethylammonio)methyl) Trifluoroborate], for which the “Liberation of [18F]-fluoride ion (defluoridation) in vivo” value in data set [1] was “not observed”. Besides, in data set [2], the “Nonspecific binding to PC3” value was “not observed”. Besides, the Defluoridation result in data set [3] (7 days room temperature incubation with fetal bovine serum) is recorded as “Less than 1%”. Also, the “Chemical decomposition (defluoridation)” value in data set [3] (physiological conditions) is reported as “not observed”. Also, the “Activity in PC3-PIP (PSMA+) vs PC3 (PSMA−) containing myocutaneous tissue” value in data set [4] worked out at 175 fold. Moreover, in data set [5] (1 mM PBS), the Extinction coefficient is 159 000 M^−1 cm^−1. Besides, in data set [5], the “Quantum yield φ” value was determined as 0.06.
